Laboratory results taken from ChEMBL document CHEMBL1156936, “2,3-Diamino acid modifying 3S-tetrahydroisoquinoline-3-carboxylic acids: leading to a class of novel agents with highly unfolded conformation, selective in vitro anti-platelet aggregation and potent in vivo anti-thrombotic activity” (Bioorg Med Chem, 2010).
Square brackets hold non-standard residues; d marks the D form. Peptide text beside a SMILES is read from it. Tic = O=C(O)[C@@H]1Cc2ccccc2CN1

Experiments:
Platelet [1] = assay: Inhibition of thrombin-induced pig platelet aggregation measured for 5 mins; assay type: functional, cell-based; settings: Sus scrofa
Method in brief: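 Pig blood spun at 1000g for 10 min to give PRP and at 1500g for 10 min to give PPP. Platelets adjusted to 2×10⁸/ml with autologous PPP, and 0.5 ml is pre-mixed with NS or drug at six tenfold-spaced final concentrations. After baseline the agonist is added (thrombin final 0.1 U/ml). Optical aggregation is read at 37 °C for 5 min. Peak height is taken as maximal aggregation, and % inhibition is calculated against NS. Run in sextuplicate; IC50 from the concentration–inhibition curve.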

Rattus norvegicus [2] = assay: Antithrombotic activity in Wistar rat assessed as reduction of thrombus weight at 30 nmol/kg, po; assay type: functional
Method in brief: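 Drug in NS (or NS alone, 0.6 ml) is given orally to male Wistar rats (250–300 g), then pentobarbital sodium 80.0 mg/kg ip. Thirty min later the right carotid artery and left jugular vein are exposed and joined by a heparinized thread-containing shunt. Blood flows for 15 min, and the wet thrombus is weighed. n=12; analysis by ANOVA.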

Rattus norvegicus [3] = assay: Antithrombotic activity in Wistar rat assessed as reduction of thrombus weight at 30 nmol/kg, iv; assay type: functional
Method in brief: (§1)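 Male Wistar rats (250–300 g) with an arteriovenous shunt: a polyethylene tube holding a thread joins the right carotid artery to the left jugular vein. Heparin sodium is injected through the tube, then vehicle (NS) or drug dissolved in NS and kept on ice. Blood flows for 15 min, and the wet thrombus on the thread is weighed. Analysis by ANOVA.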

Platelet [4] = assay: Inhibition of platelet activating factor-induced pig platelet aggregation measured for 5 mins; assay type: functional, cell-based; settings: Sus scrofa
Platelet [5] = assay: Inhibition of adenosine diphosphate-induced pig platelet aggregation measured for 5 mins; assay type: functional, cell-based; settings: Sus scrofa
Platelet [6] = assay: Inhibition of arachidonic acid-induced pig platelet aggregation measured for 5 mins; assay type: functional, cell-based; settings: Sus scrofa
Rattus norvegicus [7] = assay: Antithrombotic activity in Wistar rat assessed as reduction of thrombus weight at 0.3 nmol/kg, iv; assay type: functional; method in brief: as §1
Rattus norvegicus [8] = assay: Antithrombotic activity in Wistar rat assessed as reduction of thrombus weight at 3 nmol/kg, iv; assay type: functional; method in brief: as §1
Rattus norvegicus [9] = assay: Antithrombotic activity in iv dosed Wistar rat assessed as reduction of thrombus weight; assay type: functional, organism-based; method in brief: as §1
Rattus norvegicus [10] = assay: Antithrombotic activity in Wistar rat assessed as reduction of thrombus weight at 165 umol/kg, iv; assay type: functional; method in brief: as §1
Rattus norvegicus [11] = assay: Antithrombotic activity in Wistar rat assessed as reduction of thrombus weight at 15 umol/kg, iv; assay type: functional; method in brief: as §1
Rattus norvegicus [12] = assay: Antithrombotic activity in Wistar rat assessed as reduction of thrombus weight at 0.03 nmol/kg, iv; assay type: functional; method in brief: as §1

Row | SMILES | IC50 (Platelet [1]) [nM] | Activity (Rattus norvegicus [2]) [mg] | Activity (Rattus norvegicus [3]) [mg] | IC50 (Platelet [4]) [nM] | IC50 (Platelet [5]) [nM] | IC50 (Platelet [6]) [nM] | Activity (Rattus norvegicus [7]) [mg] | Activity (Rattus norvegicus [8]) [mg] | Activity (Rattus norvegicus [9]) | Activity (Rattus norvegicus [10]) [mg] | Activity (Rattus norvegicus [11]) [mg] | Activity (Rattus norvegicus [12]) [mg]
1 | NCCCC[C@H](NC(=O)[C@@H]1Cc2ccccc2CN1C(=O)[C@@H](N)CCCCN)C(=O)O (H-Lys-[Tic]-Lys-OH) | 8.98 | 19.72 | 18.65 | 5.67 | 3.73 | 9.64 | – | – | – | – | – | –
2 | C[C@H](N)C(=O)N1Cc2ccccc2C[C@H]1C(=O)N[C@@H](C)C(=O)O | 9.48 | 18.89 | 17.12 | 5.6 | 2.36 | 8.73 | 29.77 | 23.35 | Dose-dependent effect | – | – | –
3 | N[C@@H](CS)C(=O)N1Cc2ccccc2C[C@H]1C(=O)N[C@@H](CS)C(=O)O (H-Cys-[Tic]-Cys-OH) | 9.64 | – | 19.35 | 6.32 | 3.26 | 8.18 | – | – | – | – | – | –
4 | N[C@@H](CCC(=O)O)C(=O)N1Cc2ccccc2C[C@H]1C(=O)N[C@@H](CCC(=O)O)C(=O)O (H-Glu-[Tic]-Glu-OH) | 10.3 | – | 18.95 | 4.19 | 2.19 | 9.86 | – | – | – | – | – | –
5 | CC[C@H](C)[C@H](N)C(=O)N1Cc2ccccc2C[C@H]1C(=O)N[C@H](C(=O)O)[C@@H](C)CC (H-Ile-[Tic]-Ile-OH) | 11.3 | – | 24.3 | 5.64 | 2.89 | 8.92 | – | – | – | – | – | –
6 | N[C@@H](Cc1c[nH]cn1)C(=O)N1Cc2ccccc2C[C@H]1C(=O)N[C@@H](Cc1cnc[nH]1)C(=O)O (H-His-[Tic]-His-OH) | 10 | – | 20.91 | 5.57 | 2.84 | 9.38 | – | – | – | – | – | –
7 | CC(=O)Oc1ccccc1C(=O)O [ASPIRIN] | – | – | – | – | – | – | – | – | – | 13.22 | – | –
8 | CSCC[C@H](NC(=O)[C@@H]1Cc2ccccc2CN1C(=O)[C@@H](N)CCSC)C(=O)O (H-Met-[Tic]-Met-OH) | 9.99 | – | 19.36 | 4.91 | 3.42 | 8.19 | – | – | – | – | – | –
9 | NC(=O)C[C@H](NC(=O)[C@@H]1Cc2ccccc2CN1C(=O)[C@@H](N)CC(N)=O)C(=O)O (H-Asn-[Tic]-Asn-OH) | 8.43 | 16.88 | 17.95 | 5.39 | 3.07 | 8.28 | – | – | – | – | – | –
10 | NCC(=O)N1Cc2ccccc2C[C@H]1C(=O)NCC(=O)O (H-Gly-[Tic]-Gly-OH) | 10.6 | – | 25.2 | 5.15 | 2.44 | 7.95 | – | – | – | – | – | –
11 | N[C@@H](CC(=O)O)C(=O)N1Cc2ccccc2C[C@H]1C(=O)N[C@@H](CC(=O)O)C(=O)O (H-Asp-[Tic]-Asp-OH) | 11.1 | – | 20.49 | 4.37 | 3.48 | 9.55 | – | – | – | – | – | –
12 | N[C@@H](CO)C(=O)N1Cc2ccccc2C[C@H]1C(=O)N[C@@H](CO)C(=O)O (H-Ser-[Tic]-Ser-OH) | 10.2 | – | 20.97 | 5.36 | 2.17 | 7.99 | – | – | – | – | – | –
13 | O=C(O)[C@@H]1Cc2ccccc2CN1 | – | – | – | – | – | – | – | – | – | – | 21.52 | –
14 | N[C@@H](Cc1ccc(O)cc1)C(=O)N1Cc2ccccc2C[C@H]1C(=O)N[C@@H](Cc1ccc(O)cc1)C(=O)O (H-Tyr-[Tic]-Tyr-OH) | 9.84 | – | 18.79 | 4.52 | 2.58 | 8.83 | – | – | – | – | – | –
15 | NC(=O)CC[C@H](NC(=O)[C@@H]1Cc2ccccc2CN1C(=O)[C@@H](N)CCC(N)=O)C(=O)O (H-Gln-[Tic]-Gln-OH) | 9.13 | 18.23 | 18.13 | 5.72 | 2.55 | 8.37 | – | – | – | – | – | –
16 | N[C@@H](Cc1ccccc1)C(=O)N1Cc2ccccc2C[C@H]1C(=O)N[C@@H](Cc1ccccc1)C(=O)O (H-Phe-[Tic]-Phe-OH) | 8.87 | – | 22.51 | 4.92 | 2.23 | 7.84 | – | – | – | – | – | –
17 | C[C@@H](O)[C@H](N)C(=O)N1Cc2ccccc2C[C@H]1C(=O)N[C@H](C(=O)O)[C@@H](C)O (H-Thr-[Tic]-Thr-OH) | 10.8 | 17.53 | 14.32 | 4.14 | 2.89 | 10 | 28.63 | 20.95 | Dose-dependent effect | – | – | –
18 | N=C(N)NCCC[C@H](NC(=O)[C@@H]1Cc2ccccc2CN1C(=O)[C@@H](N)CCCNC(=N)N)C(=O)O (H-Arg-[Tic]-Arg-OH) | 9.87 | 15.15 | 10.61 | 6.07 | 3.15 | 9.17 | – | 16.29 | Dose-dependent effect | – | – | 19.71
19 | CC(C)C[C@H](NC(=O)[C@@H]1Cc2ccccc2CN1C(=O)[C@@H](N)CC(C)C)C(=O)O (H-Leu-[Tic]-Leu-OH) | 10 | – | 19.53 | 5.03 | 2.57 | 8.17 | – | – | – | – | – | –
20 | CC(C)[C@H](N)C(=O)N1Cc2ccccc2C[C@H]1C(=O)N[C@H](C(=O)O)C(C)C (H-Val-[Tic]-Val-OH) | 9.25 | – | 19.42 | 5.87 | 2.57 | 9.08 | – | – | – | – | – | –
